Results: BindingDB's records for doi:10.1016/j.bmcl.2015.12.102 (Reset Therapeutics, 2016)

target: T1, Period circadian protein homolog 2 (Homo sapiens, UniProt O15055); assay: Reduction of amplitude effect of PER2 in human U2OS cells harboring Per2-dLuc luciferase reporter gene assessed as effects on circadian rhythms
T1 sequence (O15055 whole entry): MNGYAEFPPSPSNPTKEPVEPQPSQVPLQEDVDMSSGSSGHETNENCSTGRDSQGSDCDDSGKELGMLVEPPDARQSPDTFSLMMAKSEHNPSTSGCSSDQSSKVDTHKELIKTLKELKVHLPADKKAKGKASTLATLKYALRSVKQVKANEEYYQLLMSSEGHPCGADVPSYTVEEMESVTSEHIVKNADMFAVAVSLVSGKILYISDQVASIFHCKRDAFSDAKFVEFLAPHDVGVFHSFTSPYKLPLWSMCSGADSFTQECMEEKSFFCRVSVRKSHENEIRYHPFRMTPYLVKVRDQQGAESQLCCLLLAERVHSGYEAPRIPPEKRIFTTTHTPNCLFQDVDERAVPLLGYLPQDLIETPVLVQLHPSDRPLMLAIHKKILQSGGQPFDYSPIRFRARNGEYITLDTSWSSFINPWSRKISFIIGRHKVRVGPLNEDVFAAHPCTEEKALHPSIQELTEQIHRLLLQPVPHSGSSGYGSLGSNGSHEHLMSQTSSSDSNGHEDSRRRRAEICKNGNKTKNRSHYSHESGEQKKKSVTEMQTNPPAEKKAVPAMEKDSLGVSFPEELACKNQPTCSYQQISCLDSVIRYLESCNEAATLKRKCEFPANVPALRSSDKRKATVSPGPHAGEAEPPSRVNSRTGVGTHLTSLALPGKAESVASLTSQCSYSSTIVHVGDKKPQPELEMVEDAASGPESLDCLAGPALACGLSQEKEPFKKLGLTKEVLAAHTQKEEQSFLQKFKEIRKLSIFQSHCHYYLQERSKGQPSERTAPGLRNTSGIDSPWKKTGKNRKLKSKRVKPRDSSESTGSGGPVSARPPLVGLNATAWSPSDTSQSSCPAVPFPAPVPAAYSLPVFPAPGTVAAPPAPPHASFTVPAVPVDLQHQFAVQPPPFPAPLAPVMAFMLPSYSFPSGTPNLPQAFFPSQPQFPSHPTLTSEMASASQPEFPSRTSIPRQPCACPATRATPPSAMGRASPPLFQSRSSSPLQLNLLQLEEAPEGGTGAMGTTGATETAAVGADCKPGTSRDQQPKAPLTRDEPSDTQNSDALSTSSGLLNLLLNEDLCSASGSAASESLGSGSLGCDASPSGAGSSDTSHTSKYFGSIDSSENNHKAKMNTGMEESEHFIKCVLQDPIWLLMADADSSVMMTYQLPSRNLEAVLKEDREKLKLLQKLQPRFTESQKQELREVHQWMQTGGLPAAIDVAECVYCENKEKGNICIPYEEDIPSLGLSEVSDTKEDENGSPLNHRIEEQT
How it was run: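 Human osteosarcoma U2OS cells carrying a Per2-dLuc luciferase reporter, treated continuously; circadian luminescence rhythm amplitude followed. 8-point threefold dilution series; EC50 taken as concentration giving 50% of the compound's own maximal response (titrations without plateau give no EC50).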

| EC50 | Compound |
| --- | --- |
| 557 nM | O=S(=O)(C1CC1)N(Cc1ccco1)CC(O)Cn1c2ccccc2c2ccccc21 (stereo unspecified) |
| 361 nM | CC(C)CS(=O)(=O)N(Cc1ccco1)CC(O)Cn1c2ccccc2c2ccccc21 (stereo unspecified) |
| 438 nM | CC(C)S(=O)(=O)N(Cc1ccco1)CC(O)Cn1c2ccccc2c2ccccc21 (stereo unspecified) |
| 516 nM | CCCS(=O)(=O)N(Cc1ccco1)CC(O)Cn1c2ccccc2c2ccccc21 (stereo unspecified) |
| 197 nM | CCS(=O)(=O)N(Cc1ccco1)CC(O)Cn1c2ccccc2c2ccccc21 (stereo unspecified) |
| > 10000 nM | CS(=O)(=O)N(CC(O)Cn1c2ccccc2c2ccccc21)c1ccccn1 (stereo unspecified) |
| 308 nM | CS(=O)(=O)N(CC(O)Cn1c2ccccc2c2ccccc21)C1CCCC1 (stereo unspecified) |
| 3530 nM | CS(=O)(=O)N(CC(O)Cn1c2ccccc2c2ccccc21)C1COC1 (stereo unspecified) |
| 1270 nM | CS(=O)(=O)N(CC(O)Cn1c2ccccc2c2ccccc21)C1CC(F)(F)C1 (stereo unspecified) |
| 1020 nM | COCCN(CC(O)Cn1c2ccccc2c2ccccc21)S(C)(=O)=O (stereo unspecified) |
| 272 nM | CS(=O)(=O)N(CC(O)Cn1c2ccccc2c2ccccc21)c1ccccc1 (stereo unspecified) |
| 2550 nM | CS(=O)(=O)N(CC(O)Cn1c2ccccc2c2ccccc21)c1ccccc1F (stereo unspecified) |
| 400 nM | CS(=O)(=O)N(CC(O)Cn1c2ccccc2c2ccccc21)c1cccc(F)c1 (stereo unspecified) |
| 939 nM | CS(=O)(=O)N(CC(O)Cn1c2ccccc2c2ccccc21)c1ccc(F)cc1 (stereo unspecified) |
| 818 nM | CS(=O)(=O)N(Cc1ccccc1)CC(O)Cn1c2ccccc2c2ccccc21 (stereo unspecified) |
| 479 nM | CS(=O)(=O)NCC(O)Cn1c2ccccc2c2ccccc21 (stereo unspecified) |
| 781 nM | CN(CC(O)Cn1c2ccccc2c2ccccc21)S(C)(=O)=O (stereo unspecified) |
| 505 nM | CCN(CC(O)Cn1c2ccccc2c2ccccc21)S(C)(=O)=O (stereo unspecified) |
| 408 nM | CCCN(CC(O)Cn1c2ccccc2c2ccccc21)S(C)(=O)=O (stereo unspecified) |
| 511 nM | CC(C)N(CC(O)Cn1c2ccccc2c2ccccc21)S(C)(=O)=O (stereo unspecified) |
| 178 nM | CC(C)CN(CC(O)Cn1c2ccccc2c2ccccc21)S(C)(=O)=O (stereo unspecified) |
| 446 nM | CS(=O)(=O)N(CC(O)Cn1c2ccccc2c2ccccc21)C1CC1 (stereo unspecified) |
| 129 nM | CS(=O)(=O)N(CC(O)Cn1c2ccccc2c2ccccc21)C1CCC1 (stereo unspecified) |
| 870 nM | CS(=O)(=O)N(Cc1ccco1)CC(O)Cn1c2ccccc2c2ccccc21 (stereo unspecified) [N-(3-carbazol-9-yl-2-hydroxypropyl)-N-(furan-2-ylmethyl)methanesulfonamide] |

More lines, now with the values behind:

| Compound | EC50 |
| --- | --- |
| O=S(=O)(C1CCCCC1)N(Cc1ccco1)CC(O)Cn1c2ccccc2c2ccccc21 (stereo unspecified) | 1000 nM |
| COCCS(=O)(=O)N(Cc1ccco1)CC(O)Cn1c2ccccc2c2ccccc21 (stereo unspecified) | 288 nM |
| CCCCS(=O)(=O)N(Cc1ccco1)CC(O)Cn1c2ccccc2c2ccccc21 (stereo unspecified) | 374 nM |
| O=S(=O)(C1CCOC1)N(Cc1ccco1)CC(O)Cn1c2ccccc2c2ccccc21 (stereo unspecified) | 1180 nM |
| CS(=O)(=O)N(CC(O)Cn1c2ccccc2c2ccccc21)C1CCCCC1 (stereo unspecified) | 532 nM |
| CS(=O)(=O)N(CC(O)Cn1c2ccccc2c2ccccc21)C1CCOCC1 (stereo unspecified) | 819 nM |
| CS(=O)(=O)N(CC(O)Cn1c2ccccc2c2ccccc21)C1CCC(F)(F)CC1 (stereo unspecified) | 690 nM |
| O=S1(=O)CCN1CC(O)Cn1c2ccccc2c2ccccc21 (stereo unspecified) | 190 nM |
| O=S1(=O)CCCN1CC(O)Cn1c2ccccc2c2ccccc21 (stereo unspecified) | 144 nM |
| O=S1(=O)CCCCN1CC(O)Cn1c2ccccc2c2ccccc21 (stereo unspecified) | 173 nM |
| O=S1(=O)COCCN1CC(O)Cn1c2ccccc2c2ccccc21 (stereo unspecified) | 73 nM |
| O=S1(=O)NCCN1CC(O)Cn1c2ccccc2c2ccccc21 (stereo unspecified) | 42 nM |
| CN1CCN(CC(O)Cn2c3ccccc3c3ccccc32)S1(=O)=O (stereo unspecified) | 132 nM |
| O=S1(=O)NCCCN1CC(O)Cn1c2ccccc2c2ccccc21 (stereo unspecified) | 384 nM |
| CN1CCCN(CC(O)Cn2c3ccccc3c3ccccc32)S1(=O)=O (stereo unspecified) | 726 nM |
| O=S(=O)(c1ccccc1)N(Cc1ccco1)CC(O)Cn1c2ccccc2c2ccccc21 (stereo unspecified) | 1090 nM |
| O=S(=O)(Cc1ccccc1)N(Cc1ccco1)CC(O)Cn1c2ccccc2c2ccccc21 (stereo unspecified) | 415 nM |
